Our source for the IC50 values is ChEMBL document CHEMBL1909613, “Synthesis and biological activity of new bispyridinium salts of 4,4'-bispyridyl-5,5'-perfluoroalkyl-2,2'-bisoxazoles” (Eur J Med Chem, 2011).

Assay [1] deals with HT-29. The assay is described as follows: Cytotoxicity against human HT-29 cells after 72 hrs by MTT assay. The assay is classed as functional, cell-based. In a few lines:
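HT-29 cells grown in DMEM with 10% FBS at 37 °C, 95% humidity, 5% CO2. Seeded and held 24 h, then exposed to increasing concentrations in fresh medium for 72 h, quadruplicate wells per concentration. Viability by MTT absorbance at 595 nm. IC50 from a plot of log OD versus log drug concentration.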

Assay [2] concerns the target Choline kinase alpha (Homo sapiens, UniProt P35790). The assay is described as follows: Inhibition of recombinant human Choline kinase alpha using [methyl-14C]choline chloride as substrate after 30 mins by autoradiography. Summed up:
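Extracts from cells expressing recombinant human ChoK were incubated 30 min at 37 °C in 100 mM Tris pH 8, 10 mM MgCl2, 10 mM ATP and [methyl-14C]choline chloride. Reaction stopped on ice with 500 mM EDTA. Choline and phosphocholine were separated by silica TLC (0.9% NaCl:methanol:ammonium hydroxide 50:70:5) and quantified by electronic autoradiography. IC50 came from a Hill-equation least-squares fit of PCho/(PCho+Cho) versus inhibitor concentration.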

Chain of Choline kinase alpha (P35790 whole entry): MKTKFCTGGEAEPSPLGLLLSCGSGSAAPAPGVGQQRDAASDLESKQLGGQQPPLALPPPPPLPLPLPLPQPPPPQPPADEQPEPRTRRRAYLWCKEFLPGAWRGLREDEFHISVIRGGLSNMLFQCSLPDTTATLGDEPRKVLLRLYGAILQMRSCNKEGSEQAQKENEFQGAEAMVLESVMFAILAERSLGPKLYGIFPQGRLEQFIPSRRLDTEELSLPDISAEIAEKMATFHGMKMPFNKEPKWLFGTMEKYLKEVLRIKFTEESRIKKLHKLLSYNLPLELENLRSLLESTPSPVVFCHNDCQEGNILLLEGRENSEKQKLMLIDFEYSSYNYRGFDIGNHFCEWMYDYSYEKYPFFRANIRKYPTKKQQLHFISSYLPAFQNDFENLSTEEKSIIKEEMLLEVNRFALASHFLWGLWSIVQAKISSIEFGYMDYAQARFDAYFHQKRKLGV

Broadly, the IC50 is the concentration that gives 50% inhibition. Take `OCC[n+]1ccc(-c2nc(-c3ccc(-c4ccc(-c5nc(-c6cc[n+](CCO)cc6)c(C(F)(F)C(F)(F)F)o5)cc4)cc3)oc2C(F)(F)C(F)(F)F)cc1`: the IC50 worked out at 0.84 µM in assay [1] (Homo sapiens, HT-29, 72 h) and 9.65 µM in assay [2].
Take `OCC[n+]1ccc(-c2nc(-c3ccc(-c4ccc(-c5nc(-c6cc[n+](CCO)cc6)c(C(F)(F)F)o5)cc4)cc3)oc2C(F)(F)F)cc1` [listing 1 of 2 here]: the IC50 was 1.5 µM in assay [1] (Homo sapiens, HT-29, 72 h) and 23.8 µM in assay [2].
With `OCC[n+]1ccc(-c2nc(-c3ccc(-c4ccc(-c5nc(-c6cc[n+](CCO)cc6)c(C(F)(F)F)o5)cc4)cc3)oc2C(F)(F)F)cc1` [listing 2 of 2 here], the figures for the half-maximal inhibitory concentration (IC50) in assay [1] (ht-29) and in assay [2] were 1.85 µM and greater than 20 µM, respectively.
Take `OCC[n+]1ccc(-c2nc(-c3ccc(-c4ccc(-c5nc(-c6cc[n+](CCO)cc6)c(C(F)(F)C(F)(F)C(F)(F)F)o5)cc4)cc3)oc2C(F)(F)C(F)(F)C(F)(F)F)cc1`: the IC50 turned out to be 2.26 µM in assay [1] (Homo sapiens, HT-29, 72 h) and 17.3 µM in assay [2].
For `CN(C)C(=O)C[n+]1ccc(-c2nc(-c3ccc(-c4ccc(-c5nc(-c6cc[n+](CC(=O)N(C)C)cc6)c(C(F)(F)C(F)(F)C(F)(F)F)o5)cc4)cc3)oc2C(F)(F)C(F)(F)C(F)(F)F)cc1` the same measures were 2.5 µM and 4.25 µM.
For `CN(C)C(=O)C[n+]1ccc(-c2nc(-c3ccc(-c4ccc(-c5nc(-c6cc[n+](CC(=O)N(C)C)cc6)c(C(F)(F)F)o5)cc4)cc3)oc2C(F)(F)F)cc1` the same measures were 4 µM and 0.3 µM.
As for `CN(C)C(=O)C[n+]1ccc(-c2nc(-c3ccc(-c4ccc(-c5nc(-c6cc[n+](CC(=O)N(C)C)cc6)c(C(F)(F)C(F)(F)F)o5)cc4)cc3)oc2C(F)(F)C(F)(F)F)cc1`, the IC50 in assay [1] (ht-29) was found to be 5.5 µM; in assay [2] it was 2 µM.
`OCC[n+]1ccc(-c2nc(-c3ccc(C(c4ccc(-c5nc(-c6cc[n+](CCO)cc6)c(C(F)(F)C(F)(F)F)o5)cc4)(C(F)(F)F)C(F)(F)F)cc3)oc2C(F)(F)C(F)(F)F)cc1` [listing 1 of 2 here]: the 50% inhibitory concentration (IC50) in assay [1] (Homo sapiens, HT-29, 72 h) is 6 µM; in assay [2] it was 4.4 µM.
The corresponding values for `OCC[n+]1ccc(-c2nc(-c3ccc(C(c4ccc(-c5nc(-c6cc[n+](CCO)cc6)c(C(F)(F)C(F)(F)C(F)(F)F)o5)cc4)(C(F)(F)F)C(F)(F)F)cc3)oc2C(F)(F)C(F)(F)C(F)(F)F)cc1` are 6.35 µM and 13.5 µM.
Turning to `OCC[n+]1ccc(-c2nc(-c3ccc(C(c4ccc(-c5nc(-c6cc[n+](CCO)cc6)c(C(F)(F)C(F)(F)F)o5)cc4)(C(F)(F)F)C(F)(F)F)cc3)oc2C(F)(F)C(F)(F)F)cc1` [listing 2 of 2 here], the values for the IC50 in assay [1] (ht-29) and in assay [2] were 7.7 µM and 4.2 µM, respectively.
For `FC(F)(F)C(F)(F)c1oc(-c2ccc(C(c3ccc(-c4nc(-c5cc[n+](CCCl)cc5)c(C(F)(F)C(F)(F)F)o4)cc3)(C(F)(F)F)C(F)(F)F)cc2)nc1-c1cc[n+](CCCl)cc1`, the IC50 in assay [1] (Homo sapiens, HT-29, 72 h) worked out at 9.3 µM; in assay [2] it was 14.2 µM.
As to `FC(F)(F)c1oc(-c2ccc(C(c3ccc(-c4nc(-c5cc[n+](CCCl)cc5)c(C(F)(F)F)o4)cc3)(C(F)(F)F)C(F)(F)F)cc2)nc1-c1cc[n+](CCCl)cc1`, the IC50 is 13.8 µM in assay [1] (Homo sapiens, HT-29, 72 h) and 12.5 µM in assay [2].
`FC(F)(F)C(F)(F)C(F)(F)c1oc(-c2ccc(C(c3ccc(-c4nc(-c5cc[n+](CCCl)cc5)c(C(F)(F)C(F)(F)C(F)(F)F)o4)cc3)(C(F)(F)F)C(F)(F)F)cc2)nc1-c1cc[n+](CCCl)cc1`: the IC50 in assay [1] (Homo sapiens, HT-29, 72 h) is 15.5 µM; in assay [2] it was 11.6 µM.
For the compound `CN(C)C(=O)C[n+]1ccc(-c2nc(-c3ccc(C(c4ccc(-c5nc(-c6cc[n+](CC(=O)N(C)C)cc6)c(C(F)(F)F)o5)cc4)(C(F)(F)F)C(F)(F)F)cc3)oc2C(F)(F)F)cc1`, the IC50 in assay [1] (Homo sapiens, HT-29, 72 h) is greater than 20 µM; in assay [2], 6.15 µM.
For `CN(C)C(=O)C[n+]1ccc(-c2nc(-c3ccc(-c4nc(-c5cc[n+](CC(=O)N(C)C)cc5)c(C(F)(F)F)o4)cc3)oc2C(F)(F)F)cc1` the same measures were greater than 50 µM and 1.35 µM.
In the case of `CN(C)C(=O)C[n+]1ccc(-c2nc(-c3ccc(-c4nc(-c5cc[n+](CC(=O)N(C)C)cc5)c(C(F)(F)C(F)(F)F)o4)cc3)oc2C(F)(F)C(F)(F)F)cc1`, the half-maximal inhibitory concentration (IC50) is greater than 50 µM in assay [1] (Homo sapiens, HT-29, 72 h) and 15 µM in assay [2].
